Experiments:
[1] = Selectivity index, ratio of IC50 for human HL7702 cells to IC50 for human NCI-H1975 cells; assay type: toxicity
Outline: (§1)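 Selectivity index taken as the logarithm of the ratio of the HL7702 IC50 to the cancer-line IC50. […] Not calculated when an IC50 was lacking.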

[2] = Selectivity index, ratio of IC50 for human HL7702 cells to IC50 for human A549 cells; assay type: toxicity; outline: as §1
[3] = system: NCI-H1975; assay: Cytotoxicity against human NCI-H1975 cells assessed as reduction in cell viability after 72 hrs by MTT assay; assay type: functional, cell-based; settings: NCI-H1975, 72 h
Outline: (§2)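 Cells in RPMI 1640 with 10% heat-inactivated FBS and penicillin/streptomycin at 37 °C, 5% CO2. Seeded at 4000 per well, adhered overnight, then exposed to graded compound concentrations in triplicate wells for 72 h. MTT (5 mg/mL stock) added for 4 h, dissolved in DMSO, A490 read. IC50 is the concentration reducing viability by 50% versus untreated control.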

[4] = system: NCI-H1650; assay: Cytotoxicity against human NCI-H1650 cells assessed as reduction in cell viability after 72 hrs by MTT assay; assay type: functional, cell-based; settings: NCI-H1650, 72 h; outline: as §2
[5] = system: L02; assay: Cytotoxicity against human HL7702 cells assessed as reduction in cell viability after 72 hrs by MTT assay; assay type: cell-based; settings: L02, 72 h; outline: as §2
[6] = system: A549; assay: Cytotoxicity against human A549 cells assessed as reduction in cell viability after 72 hrs by MTT assay; assay type: functional, cell-based; settings: A549, 72 h; outline: as §2
[7] = Selectivity index, ratio of IC50 for human HL7702 cells to IC50 for human NCI-H1650 cells; assay type: toxicity; outline: as §1
[8] = Selectivity index, ratio of IC50 for human HL7702 cells to IC50 for human H460 cells; assay type: toxicity; outline: as §1
[9] = system: NCI-H460; assay: Cytotoxicity against human H460 cells assessed as reduction in cell viability after 72 hrs by MTT assay; assay type: functional, cell-based; settings: NCI-H460, 72 h; outline: as §2
[10] = system: A549; assay: Anticlonogenic activity against human A549 cells assessed as inhibition of clonogenic growth at 9 uM incubated for 2 days followed by replacement of growth media and measured after 8 days by crystal violet staining-based assay relative to control; assay type: functional
Outline: (§3)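 A549 cells grown in 1640 medium with 10% heat-inactivated FBS at 37 °C, 5% CO2. Seeded at 1000 cells per well, then exposed to drug or left untreated. Medium, with or without drug, replaced after 2 days. 8 days later colonies fixed with 1% methanol and 1% formaldehyde, stained with 0.5% crystal violet and photographed. Percent inhibition expressed relative to control.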

[11] = system: A549; assay: Anticlonogenic activity against human A549 cells assessed as inhibition of clonogenic growth at 3 uM incubated for 2 days followed by replacement of growth media and measured after 8 days by crystal violet staining-based assay relative to control; assay type: functional; outline: as §3

| Compound | log(RatioIC50) [1] | log(RatioIC50) [2] | IC50 [3] | IC50 [4] | IC50 [5] | IC50 [6] | log(RatioIC50) [7] | log(RatioIC50) [8] | IC50 [9] | inhibition at 9 µM [10] | inhibition at 3 µM [11] |
| --- | --- | --- | --- | --- | --- | --- | --- | --- | --- | --- | --- |
| COc1cc(/C=C2\CN(C(=O)C(C)C)C/C(=C\c3cc(OC)c(OC)c(OC)c3)C2=O)cc(OC)c1OC | 0.81 | 1.18 | 1.9 µM | 10.8 µM | 12.2 µM | 0.8 µM | 0.05 | 0.79 | 2 µM | – | – |
| COc1ccc(/C=C2\CN(C)C/C(=C\c3ccc(OC)c(OC)c3)C2=O)cc1OC | 0.44 | 1.15 | 6.6 µM | 9 µM | 18.2 µM | 1.3 µM | 0.31 | 0.77 | 3.1 µM | – | – |
| O=c1[nH]cc(F)c(=O)[nH]1 [FLUOROURACIL] | – | – | – | – | – | – | – | – | – | 70% | 38% |
| COc1cc(/C=C2\CNC/C(=C\c3cc(OC)c(OC)c(OC)c3)C2=O)cc(OC)c1OC | 0.28 | 0.8 | 4 µM | 4.2 µM | 7.6 µM | 1.2 µM | 0.26 | 0.7 | 1.5 µM | – | – |
| O=C1/C(=C/c2ccccc2F)CNC/C1=C\c1ccccc1F | 0.59 | 0.33 | 1.3 µM | 1.7 µM | 5.1 µM | 2.4 µM | 0.48 | 0.63 | 1.2 µM | – | – |
| CCN1C/C(=C\c2ccc(OC)c(OC)c2)C(=O)/C(=C/c2ccc(OC)c(OC)c2)C1 | 0.06 | 0.43 | 8.5 µM | 12 µM | 9.8 µM | 3.6 µM | -0.09 | 0.43 | 3.6 µM | – | – |
| COc1cc(/C=C2\CN(C(=O)c3ccccc3F)C/C(=C\c3cc(OC)c(OC)c(OC)c3)C2=O)cc(OC)c1OC | 0.5 | 0.8 | 1.4 µM | 1.9 µM | 4.4 µM | 0.7 µM | 0.36 | 0.47 | 1.5 µM | – | – |
| CCC(=O)N1C/C(=C\c2cc(OC)c(OC)c(OC)c2)C(=O)/C(=C/c2cc(OC)c(OC)c(OC)c2)C1 | 0.39 | 0.72 | 1.7 µM | 4.4 µM | 4.2 µM | 0.8 µM | -0.02 | 0.19 | 2.7 µM | – | – |
| COc1cc(/C=C/C(=O)CC(=O)/C=C/c2ccc(O)c(OC)c2)ccc1O [CURCUMIN] | 0.71 | 0.02 | 1.4 µM | – | 7.2 µM | 6.8 µM | -0.45 | -0.07 | 8.5 µM | – | – |
| CCCN1C/C(=C\c2ccc(OC)c(OC)c2)C(=O)/C(=C/c2ccc(OC)c(OC)c2)C1 | 0.27 | 0.7 | 11.2 µM | 16 µM | 21 µM | 4.2 µM | 0.12 | 0.71 | 4.1 µM | – | – |
| CCN1C/C(=C\c2cc(OC)c(OC)c(OC)c2)C(=O)/C(=C/c2cc(OC)c(OC)c(OC)c2)C1 | 0.29 | 0.48 | 6.5 µM | 8.2 µM | 12.8 µM | 4.2 µM | 0.19 | 0.42 | 4.9 µM | – | – |
| Cc1ccc2nc(NCCN)c3ncc(C)n3c2c1 [BMS-345541] | 0.28 | 0.25 | 8 µM | 9.3 µM | 15.3 µM | 8.6 µM | 0.22 | 0.74 | 2.8 µM | – | – |
| COc1cc(/C=C2\CN(C(=O)CCC(=O)O)C/C(=C\c3cc(OC)c(OC)c(OC)c3)C2=O)cc(OC)c1OC | – | – | > 60 µM | > 60 µM | > 60 µM | 17.9 µM | – | – | > 60 µM | – | – |
| COc1ccc(/C=C2\CNC/C(=C\c3ccc(OC)c(OC)c3)C2=O)cc1OC | 0.17 | 0.72 | 10.3 µM | 16.7 µM | 15.1 µM | 2.9 µM | -0.04 | 0.37 | 6.4 µM | – | – |
